Experiments:
Calf thymus DNA = assay: Binding affinity to calf thymus DNA assessed as change in melting temperature; assay type: nucleic-acid assay; conditions: Bos taurus
Outline: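 Drug first dissolved in Me2SO to a final 5% Me2SO in the assay medium. DNA binding is read as the shift in DNA melting temperature (ΔTm). ΔTm below 1 is taken as insignificant binding.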

L1210 [1] = assay: Inhibition of DNA synthesis in mouse L1210 cells; assay type: functional; conditions: read-out: ED50 (the source's name)
Outline: (§1)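 L1210 leukemia cells. Drugs were first dissolved in Me2SO to a final 1% Me2SO in the assay medium. Inhibition of DNA and RNA synthesis was measured separately and reported as ED50 (50% inhibitory dose, μM). Selectivity is the ratio of the DNA ED50 to the RNA ED50.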

Salmonella typhimurium [2] = assay: Mutagenicity in Salmonella typhimurium TA98 assessed as number of revertants by Ames test in absence of microsomal activation; assay type: toxicity, organism-based; conditions: salmonella enterica subsp. enterica serovar typhimurium
Outline: (§2)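 Ames plate test using Salmonella typhimurium tester strain TA98. Compounds were tested over dose ranges of 0-20 to 0-100 µg/plate, depending on the compound, and the toxicity level per plate was noted. Mutagenicity is expressed as revertants produced per nmol of compound.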

L1210 [3] = assay: Inhibition of RNA synthesis in mouse L1210 cells; assay type: functional; conditions: read-out: ED50 (the source's name); outline: as §1
L1210 [4] = assay: Selectivity ratio of ED50 for inhibition of DNA synthesis in mouse L1210 cells to ED50 for inhibition of RNA synthesis in mouse L1210 cells; assay type: functional; outline: as §1
P388 [5] = assay: Antitumor activity against mouse P388 cells allografted in CDF/BDF mouse assessed as survival time at 18.8 mg/kg, ip administered as qd on day 5, 9, 13; assay type: functional; conditions: route intraperitoneal
Salmonella typhimurium [6] = assay: Mutagenicity in Salmonella typhimurium TA98 assessed as number of revertants by Ames test in presence of microsomal activation; assay type: toxicity, organism-based; conditions: salmonella enterica subsp. enterica serovar typhimurium; outline: as §2
P388 [7] = assay: Antitumor activity against mouse P388 cells allografted in CDF/BDF mouse assessed as survival time at 3.12 mg/kg, ip administered as qd for 1 to 9 days relative to control; assay type: functional; conditions: route intraperitoneal
P388 [8] = assay: Antitumor activity against ip dosed mouse P388 cells allografted in CDF/BDF mouse assessed as survival time administered as qd for 1 to 9 days relative to control; assay type: functional
Rattus norvegicus = species on record: Rattus norvegicus; assay: Cardiotoxicity in rat assessed as minimum cumulative cardiotoxic dose by Zbinden test; assay type: toxicity, organism-based; conditions: in vivo
Outline: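 Zbinden cardiotoxicity assay in rats. Drug was given cumulatively, with ECG monitoring. Value is the minimum total dose (mg/kg) that causes significant ECG alterations.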

Salmonella typhimurium [9] = assay: Toxicity in Salmonella typhimurium TA98 assessed as concentration required to cause mortality per plate; assay type: organism-based; conditions: salmonella enterica subsp. enterica serovar typhimurium
Outline: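 Ames plate test with Salmonella typhimurium tester strain TA98. Compounds were tested over ranges from 0–20 up to 0–100 µg/plate, depending on compound. The toxicity level is reported in µg/plate.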

P388 [10] = assay: Antitumor activity against mouse P388 cells allografted in CDF/BDF mouse assessed as survival time at 8 mg/kg, ip administered as qd on day 5, 9, 13; assay type: functional; conditions: route intraperitoneal
P388 [11] = assay: Antitumor activity against mouse P388 cells allografted in CDF/BDF mouse assessed as survival time at 0.78 mg/kg, ip administered as qd for 1 to 9 days relative to control; assay type: functional; conditions: route intraperitoneal
P388 [12] = assay: Antitumor activity against mouse P388 cells allografted in CDF/BDF mouse assessed as survival time at 3.13 mg/kg, ip administered as qd for 1 to 9 days relative to control; assay type: functional; conditions: route intraperitoneal
P388 [13] = assay: Antitumor activity against mouse P388 cells allografted in CDF/BDF mouse assessed as survival time at 6.25 mg/kg, ip administered as qd for 1 to 9 days relative to control; assay type: functional; conditions: route intraperitoneal
P388 [14] = assay: Antitumor activity against mouse P388 cells allografted in CDF/BDF mouse assessed as survival time at 1.56 mg/kg, ip administered as qd for 1 to 9 days relative to control; assay type: functional; conditions: route intraperitoneal
P388 [15] = assay: Antitumor activity against mouse P388 cells allografted in CDF/BDF mouse assessed as survival time at 18 mg/kg, ip administered as qd on day 5, 9, 13; assay type: functional; conditions: route intraperitoneal
P388 [16] = assay: Antitumor activity against mouse P388 cells allografted in CDF/BDF mouse assessed as survival time at 37.5 mg/kg, ip administered as qd on day 5, 9, 13; assay type: functional; conditions: route intraperitoneal
P388 [17] = assay: Antitumor activity against mouse P388 cells allografted in CDF/BDF mouse assessed as survival time at 12.5 mg/kg, ip administered as qd for 1 to 9 days relative to control; assay type: functional; conditions: route intraperitoneal
P388 [18] = assay: Antitumor activity against mouse P388 cells allografted in CDF/BDF mouse assessed as survival time at 4 mg/kg, ip administered as qd for 1 to 9 days relative to control; assay type: functional; conditions: route intraperitoneal
P388 [19] = assay: Antitumor activity against mouse P388 cells allografted in CDF/BDF mouse assessed as survival time at 25 mg/kg, ip administered as qd on day 5, 9, 13; assay type: functional; conditions: route intraperitoneal

| SMILES | ΔTm (Calf thymus DNA) | EC50 (L1210 [1]) | EC50 (L1210 [3]) | Ratio ED50 (L1210 [4]) | Activity (Salmonella typhimurium [6]) | further results |
| --- | --- | --- | --- | --- | --- | --- |
| COc1cccc2c1C(=O)c1c(O)c3c(c(O)c1C2=O)C[C@@](O)(C(C)=O)C[C@@H]3O[C@H]1C[C@H](NCc2ccccc2)[C@H](O)[C@H](C)O1.Cl | 10.2 °C | 1600 nM | 170 nM | 9.4 | 0.5 nmol⁻¹ | Activity (Salmonella typhimurium [2]): Non-toxic; T/C (P388 [5]): 184%; T/C (P388 [7]): 185% |
| CCCCCCCCCCN[C@H]1C[C@H](O[C@H]2C[C@](O)(C(C)=O)Cc3c(O)c4c(c(O)c32)C(=O)c2c(OC)cccc2C4=O)O[C@@H](C)[C@H]1O.Cl | 7 °C | 3300 nM | 2600 nM | 1.3 | – | T/C (P388 [8]): <125% |
| COc1cccc2c1C(=O)c1c(O)c3c(c(O)c1C2=O)C[C@@](O)(C(C)=O)C[C@@H]3O[C@H]1C[C@H](N)[C@H](O)[C@H](C)O1 [DAUNORUBICIN] | – | 660 nM | 330 nM | – | 100 nmol⁻¹ | MTC (Rattus norvegicus): 14 mg/kg; Activity (Salmonella typhimurium [9]): 5 µg; T/C (P388 [10]): 132%; T/C (P388 [11]): 160% |
| COc1cccc2c1C(=O)c1c(O)c3c(c(O)c1C2=O)C[C@@](O)(C(=O)CO)C[C@@H]3O[C@H]1C[C@H](N2CCCCC2)[C@H](O)[C@H](C)O1.Cl | 15.4 °C | 700 nM | 40 nM | 17.5 | 1 nmol⁻¹ | Activity (Salmonella typhimurium [2]): Non-toxic; Activity (Salmonella typhimurium [9]): 20 µg; T/C (P388 [12]): 190% |
| COc1cccc2c1C(=O)c1c(O)c3c(c(O)c1C2=O)C[C@@](O)(C(C)O)C[C@@H]3O[C@H]1C[C@H](NCc2ccccc2)[C@H](O)[C@H](C)O1.Cl (stereo partly specified) | 6.25 °C | 1700 nM | 320 nM | 5.3 | – | T/C (P388 [13]): 221% |
| CCN(CC)[C@H]1C[C@H](O[C@H]2C[C@](O)(C(=O)CO)Cc3c(O)c4c(c(O)c32)C(=O)c2c(OC)cccc2C4=O)O[C@@H](C)[C@H]1O.Cl | 14.6 °C | 700 nM | 210 nM | 3.3 | – | T/C (P388 [12]): 171% |
| COc1cccc2c1C(=O)c1c(O)c3c(c(O)c1C2=O)C[C@@](O)(C(O)CO)C[C@@H]3O[C@H]1C[C@H](N2CCCCC2)[C@H](O)[C@H](C)O1.Cl (stereo partly specified) | 12.5 °C | 720 nM | 100 nM | 7.2 | – | T/C (P388 [14]): 157%; T/C (P388 [15]): 143% |
| CCCCCCCCCCN(CCCCCCCCCC)[C@H]1C[C@H](O[C@H]2C[C@](O)(C(C)=O)Cc3c(O)c4c(c(O)c32)C(=O)c2c(OC)cccc2C4=O)O[C@@H](C)[C@H]1O.Cl | 0.1 °C | 280000 nM | 130000 nM | 2.1 | – | T/C (P388 [8]): <125% |
| COc1cccc2c1C(=O)c1c(O)c3c(c(O)c1C2=O)C[C@@](O)(C(=O)CO)C[C@@H]3O[C@H]1C[C@H](N)[C@H](O)[C@H](C)O1 [DOXORUBICIN] | 13.4 °C | 1500 nM | 580 nM | 2.6 | – | MTC (Rattus norvegicus): 11 mg/kg; T/C (P388 [10]): 159%; T/C (P388 [11]): 197% |
| COc1cccc2c1C(=O)c1c(O)c3c(c(O)c1C2=O)C[C@@](O)(C(O)CO)C[C@@H]3O[C@H]1C[C@H](NCc2ccccc2)[C@H](O)[C@H](C)O1.Cl (stereo partly specified) | 7.6 °C | 1400 nM | 290 nM | 4.8 | – | T/C (P388 [14]): 176%; T/C (P388 [16]): 135% |
| COc1cccc2c1C(=O)c1c(O)c3c(c(O)c1C2=O)C[C@@](O)(C(C)=O)C[C@@H]3O[C@H]1C[C@H](NC(C)C)[C@H](O)[C@H](C)O1.Cl | 10.6 °C | 1100 nM | 320 nM | 3.4 | – | T/C (P388 [17]): 199% |
| COc1cccc2c1C(=O)c1c(O)c3c(c(O)c1C2=O)C[C@@](O)(C(=O)CO)C[C@@H]3O[C@H]1C[C@H](NCc2ccccc2)[C@H](O)[C@H](C)O1.Cl | 11.3 °C | 650 nM | 90 nM | 7.2 | – | T/C (P388 [12]): 185%; T/C (P388 [5]): 190% |
| COc1cccc2c1C(=O)c1c(O)c3c(c(O)c1C2=O)C[C@@](O)(C(=O)CO)C[C@@H]3O[C@H]1C[C@H](N(C)C)[C@H](O)[C@H](C)O1.Cl | 17.5 °C | 620 nM | 120 nM | 5.2 | 1 nmol⁻¹ | MTC (Rattus norvegicus): 6 mg/kg; Activity (Salmonella typhimurium [2]): Non-toxic; Activity (Salmonella typhimurium [9]): 20 µg |
| COc1cccc2c1C(=O)c1c(O)c3c(c(O)c1C2=O)C[C@@](O)(C(C)=O)C[C@@H]3O[C@H]1C[C@H](N(C)C)[C@H](O)[C@H](C)O1.Cl | – | 670 nM | 64 nM | 10.4 | 0 nmol⁻¹ | MTC (Rattus norvegicus): 11 mg/kg; Activity (Salmonella typhimurium [2]): Non-toxic; Activity (Salmonella typhimurium [9]): 20 µg |
| CCN(CC)[C@H]1C[C@H](O[C@H]2C[C@](O)(C(C)=O)Cc3c(O)c4c(c(O)c32)C(=O)c2c(OC)cccc2C4=O)O[C@@H](C)[C@H]1O.Cl | 13.6 °C | 670 nM | 130 nM | 5.2 | – | T/C (P388 [18]): 178% |
| COc1cccc2c1C(=O)c1c(O)c3c(c(O)c1C2=O)C[C@@](O)(C(C)O)C[C@@H]3O[C@H]1C[C@H](N(Cc2ccccc2)Cc2ccccc2)[C@H](O)[C@H](C)O1.Cl (stereo partly specified) | 0.6 °C | 220000 nM | 7600 nM | 29.1 | 0.5 nmol⁻¹ | Activity (Salmonella typhimurium [2]): Non-toxic; T/C (P388 [19]): 183%; T/C (P388 [17]): 231% |
| COc1cccc2c1C(=O)c1c(O)c3c(c(O)c1C2=O)C[C@@](O)(C(=O)CO)C[C@@H]3O[C@H]1C[C@H](N(Cc2ccccc2)Cc2ccccc2)[C@H](O)[C@H](C)O1.Cl | 0 °C | 110000 nM | 4800 nM | 22.8 | – | T/C (P388 [13]): 175% |
